ChEMBL document CHEMBL3297741, “Cytotoxic cleistanthane and cassane diterpenoids from the entomogenous fungus Paraconiothyrium hawaiiense” (J Nat Prod, 2014)
The source made the active and inactive calls. No cut-off for these calls is given here.

How the values were obtained:
Type in all cases: functional, cell-based
[1] = test system: HCT-116; assay: Cytotoxicity against human HCT116 cells after 48 hrs by […]; conditions: HCT-116, 48 h
How it was run: (§1)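 MTS read-out. Cells were seeded at (2−5) × 10^3 per well, depending on growth rate, and attached overnight. Medium was then replaced with medium holding serial dilutions of compound from 100 mM DMSO stocks, with 0.1% DMSO vehicle and cisplatin control. Plates were incubated 48 h at 37 °C in humidified 5% CO2. MTS was added for 90 min at 37 °C in the dark, and absorbance read at 490 nm. Triplicate runs gave IC50.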

[2] = test system: A549; assay: Cytotoxicity against human A549 cells after 48 hrs by […]; conditions: A549, 48 h; how it was run: as §1
[3] = Cytotoxicity against human T24 cells after 48 hrs by […]; conditions: T-24, 48 h; how it was run: as §1
[4] = test system: HeLa; assay: Cytotoxicity against human HeLa cells after 48 hrs by […]; how it was run: as §1
[5] = test system: MCF7; assay: Cytotoxicity against human MCF7 cells after 48 hrs by […]; conditions: MCF7, 48 h; how it was run: as §1
[6] = test system: A549; assay: Cytotoxicity against human A549 cells at 50 uM after 48 hrs by […]
How it was run: (§2)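 Single concentration of 50 μM tested in the MTS proliferation assay. Cells were seeded at (2−5) × 10^3 per well and attached overnight. Compound was diluted in medium from 100 mM DMSO stock, alongside a 0.1% DMSO vehicle. Plates were incubated 48 h at 37 °C in humidified 5% CO2. MTS was added for 90 min at 37 °C, then absorbance read at 490 nm. Run in triplicate.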

[7] = test system: T-24; assay: Cytotoxicity against human T24 cells at 50 uM after 48 hrs by […]; how it was run: as §2
[8] = test system: HeLa; assay: Cytotoxicity against human HeLa cells at 50 uM after 48 hrs by […]; how it was run: as §2
[9] = test system: HCT-116; assay: Cytotoxicity against human HCT116 cells at 50 uM after 48 hrs by […]; how it was run: as §2
[10] = test system: MCF7; assay: Cytotoxicity against human MCF7 cells at 50 uM after 48 hrs by […] assay; how it was run: as §2

Row | Structure (SMILES) | IC50 [1] [µM] | IC50 [2] [µM] | IC50 [3] [µM] | IC50 [4] [µM] | IC50 [5] [µM] | inhibition [6] | inhibition [7] | inhibition [8] | inhibition [9] | inhibition [10]
1 | C=C[C@@H]1C(=C)CC[C@H]2[C@H]1C[C@H]1OC(=O)[C@@]3(C)[C@H](OC(C)=O)CC[C@@]2(C)[C@@]13O | 37.3 | 43.6 | 20.7 | 43.7 | 23.4 | – | – | – | – | –
2 | C=CC1=CC[C@H]2[C@@H](CC(=O)[C@@]3(O)[C@@]4(C)C(=O)O[C@H]4CC[C@]23C)[C@H]1C | – | – | – | – | – | inactive | inactive | inactive | inactive | inactive
3 | C=C[C@@H]1C(=C)CC[C@H]2[C@H]1CC(=O)[C@@]1(O)[C@@]3(C)C(=O)O[C@H]3CC[C@]21C | 6.23 | 7.48 | 4.26 | 2.84 | 7.43 | – | – | – | – | –
4 | C=C[C@@H]1C(=C)CC[C@H]2[C@H]1C[C@H]1OC(=O)[C@@]3(C)[C@H](O)CC[C@@]2(C)[C@@]13O | – | – | – | 50.3 | – | – | – | – | – | –
